Experimental data taken from ChEMBL document CHEMBL1141179 (J Med Chem, 2005).

Key:
[1] = biological target: Somatostatin receptor type 4 (Homo sapiens, UniProt P31391); assay: Inhibition of 125I-[Leu8,D-Trp22,Tyr25]SRIF-28 binding to human somatostatin receptor type 4
[2] = biological target: Somatostatin receptor type 2 (Homo sapiens, UniProt P30874); assay: Inhibition of 125I-[Leu8,D-Trp22,Tyr25]SRIF-28 binding to human somatostatin receptor type 2
Summary of the method: (§1)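 Human sst2 or sst3 receptor stably expressed in CCL39 cells. 20 µm cryostat sections of cell membrane pellets were used for autoradiographic binding. IC50 (nM) came from competitive displacement. Values are mean ± SEM when N ≥ 3; otherwise mean with single values.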

[3] = biological target: Somatostatin receptor type 3 (Homo sapiens, UniProt P32745); assay: Inhibition of 125I-[Leu8,D-Trp22,Tyr25]SRIF-28 binding to human somatostatin receptor type 3; summary of the method: as §1
Sequence of Somatostatin receptor type 3 (P32745 whole entry): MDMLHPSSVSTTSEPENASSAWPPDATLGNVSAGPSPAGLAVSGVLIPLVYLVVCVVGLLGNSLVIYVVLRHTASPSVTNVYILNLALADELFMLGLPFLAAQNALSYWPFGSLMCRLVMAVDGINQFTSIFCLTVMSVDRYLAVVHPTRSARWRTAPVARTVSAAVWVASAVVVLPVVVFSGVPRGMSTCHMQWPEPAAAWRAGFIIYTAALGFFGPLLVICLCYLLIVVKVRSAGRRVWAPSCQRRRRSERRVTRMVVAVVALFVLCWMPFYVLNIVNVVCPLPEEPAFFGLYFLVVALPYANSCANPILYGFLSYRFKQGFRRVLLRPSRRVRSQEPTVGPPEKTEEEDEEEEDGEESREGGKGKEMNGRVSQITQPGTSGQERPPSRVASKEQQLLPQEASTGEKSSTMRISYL

[4] = biological target: Somatostatin receptor type 1 (Homo sapiens, UniProt P30872); assay: Inhibition of 125I-[Leu8,D-Trp22,Tyr25]SRIF-28 binding to human somatostatin receptor type 1
Sequence of Somatostatin receptor type 1 (P30872 whole entry): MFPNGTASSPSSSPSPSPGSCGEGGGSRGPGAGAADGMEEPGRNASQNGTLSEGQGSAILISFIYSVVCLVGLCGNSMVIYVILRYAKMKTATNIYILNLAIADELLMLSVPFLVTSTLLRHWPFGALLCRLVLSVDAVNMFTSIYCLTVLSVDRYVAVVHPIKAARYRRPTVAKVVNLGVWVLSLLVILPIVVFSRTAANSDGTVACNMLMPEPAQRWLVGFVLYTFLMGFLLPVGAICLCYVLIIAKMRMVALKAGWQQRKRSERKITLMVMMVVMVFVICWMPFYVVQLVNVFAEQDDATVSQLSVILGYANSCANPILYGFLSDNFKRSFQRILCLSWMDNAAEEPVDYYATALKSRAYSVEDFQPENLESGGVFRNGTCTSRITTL
Summary of the method: (§2)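 Human sst1 or sst5 receptor stably expressed in CHO-K1 cells. 20 µm cryostat sections of cell membrane pellets were used for receptor autoradiography. IC50 (nM) came from competitive radioligand displacement. Values are mean ± SEM when N ≥ 3; otherwise mean with single values.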

[5] = biological target: Somatostatin receptor type 5 (Homo sapiens, UniProt P35346); assay: Inhibition of 125I-[Leu8,D-Trp22,Tyr25]SRIF-28 binding to human somatostatin receptor type 5; summary of the method: as §2
Sequence of Somatostatin receptor type 5 (P35346 whole entry): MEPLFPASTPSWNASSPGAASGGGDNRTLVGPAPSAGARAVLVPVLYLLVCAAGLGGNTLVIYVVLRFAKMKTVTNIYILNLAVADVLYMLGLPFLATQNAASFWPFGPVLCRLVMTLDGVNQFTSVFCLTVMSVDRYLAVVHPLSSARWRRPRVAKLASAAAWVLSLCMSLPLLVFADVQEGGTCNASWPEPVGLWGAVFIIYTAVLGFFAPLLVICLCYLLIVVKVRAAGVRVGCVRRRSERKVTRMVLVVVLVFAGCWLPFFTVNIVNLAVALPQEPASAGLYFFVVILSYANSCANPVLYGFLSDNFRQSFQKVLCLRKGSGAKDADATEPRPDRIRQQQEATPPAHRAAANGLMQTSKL

Sequence of Somatostatin receptor type 4 (P31391 whole entry): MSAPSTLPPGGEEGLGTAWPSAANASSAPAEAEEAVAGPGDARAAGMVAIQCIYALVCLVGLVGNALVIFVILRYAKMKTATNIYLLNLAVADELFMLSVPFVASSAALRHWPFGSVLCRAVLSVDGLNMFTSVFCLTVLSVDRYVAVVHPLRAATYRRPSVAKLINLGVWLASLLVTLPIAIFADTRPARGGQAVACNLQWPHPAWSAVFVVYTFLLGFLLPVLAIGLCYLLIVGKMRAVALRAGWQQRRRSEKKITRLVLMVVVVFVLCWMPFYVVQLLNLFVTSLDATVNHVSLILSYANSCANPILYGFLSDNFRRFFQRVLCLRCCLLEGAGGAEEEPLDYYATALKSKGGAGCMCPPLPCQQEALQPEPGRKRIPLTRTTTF
Sequence of Somatostatin receptor type 2 (P30874 whole entry): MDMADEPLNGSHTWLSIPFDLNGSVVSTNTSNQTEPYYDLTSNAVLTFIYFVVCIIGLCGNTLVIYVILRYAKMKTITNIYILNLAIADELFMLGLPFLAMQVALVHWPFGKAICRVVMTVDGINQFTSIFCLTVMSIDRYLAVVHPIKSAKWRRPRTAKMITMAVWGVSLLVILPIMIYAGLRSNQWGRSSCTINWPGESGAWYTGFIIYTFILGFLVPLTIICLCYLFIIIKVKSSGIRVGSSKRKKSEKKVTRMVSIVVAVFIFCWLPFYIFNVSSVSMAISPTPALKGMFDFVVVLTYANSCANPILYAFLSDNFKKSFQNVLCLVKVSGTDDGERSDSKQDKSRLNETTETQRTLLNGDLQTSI

IC50 [1] [nM] | IC50 [2] [nM] | IC50 [3] [nM] | IC50 [4] [nM] | IC50 [5] [nM] | SMILES
3.3 | 28 | 222 | 79 | 8.6 | C[C@@H](O)[C@@H]1NC(=O)[C@H](Cc2ccccc2)NC(=O)[C@H]([C@@H](C)O)NC(=O)[C@H](CCCCN)NC(=O)[C@@H](Cc2c[nH]c3ccccc23)NC(=O)[C@H](Cc2ccccc2)NC(=O)[C@H](Cc2ccccc2)NC(=O)[C@@H](N)CSSC[C@@H](C(=O)O)NC(=O)[C@H](CO)NC1=O
> 1000 | > 1000 | > 1000 | > 1000 | > 1000 | CC(C)NCc1ccc(C[C@@H]2NC(=O)[C@@H](Cc3c[nH]c4ccccc34)NC(=O)[C@H]3CCC(=O)NCC[C@@H](NC(=O)[C@H]([C@@H](C)O)NC2=O)C(=O)N[C@@H]([C@@H](C)O)C(=O)N[C@@H](CO)C(=O)N[C@H](C(=O)O)CSSC[C@H](NC(=O)[C@@H](N)Cc2ccc(O)cc2)C(=O)N[C@@H](CCCCN)C(=O)N[C@@H](Cc2ccccc2)C(=O)N3)cc1
1 | 1.9 | 52 | 197 | 43 | C[C@@H](O)[C@@H]1NC(=O)[C@H](Cc2ccccc2)NC(=O)[C@H]([C@@H](C)O)NC(=O)[C@H](CCCCN)NC(=O)[C@@H](Cc2c[nH]c3ccccc23)NC(=O)[C@H](Cc2ccccc2)NC(=O)[C@H](Cc2ccccc2)NC(=O)[C@@H](N)CSSC[C@@H](C(=O)O)NC1=O
> 1000 | > 1000 | > 1000 | > 1000 | > 1000 | CC(C)NCc1ccc(C[C@@H]2NC(=O)[C@@H](Cc3c[nH]c4ccccc34)NC(=O)[C@@H]3CCC(=O)NCC(=O)NCC[C@H](NC(=O)[C@H](Cc4ccccc4)NC(=O)[C@H]([C@@H](C)O)NC2=O)C(=O)N[C@@H](CO)C(=O)N[C@H](C(=O)O)CSSC[C@H](NC(=O)[C@@H](N)Cc2ccc(O)cc2)C(=O)N[C@@H](CCCCN)C(=O)N[C@@H](Cc2ccccc2)C(=O)N3)cc1
> 1000 | > 1000 | > 1000 | 181 | > 1000 | CC(C)NCc1ccc(C[C@@H]2NC(=O)[C@@H](Cc3c[nH]c4ccccc34)NC(=O)[C@@H]3CCC(=O)NCCCC[C@H](NC(=O)[C@H](Cc4ccccc4)NC(=O)[C@H]([C@@H](C)O)NC2=O)C(=O)N[C@@H](CO)C(=O)N[C@H](C(N)=O)CSSC[C@H](NC(=O)[C@@H](N)Cc2ccc(O)cc2)C(=O)N[C@@H](CCCCN)C(=O)N[C@@H](Cc2ccccc2)C(=O)N3)cc1
> 1000 | > 1000 | > 1000 | 18 | > 1000 | CC(C)NCc1ccc(C[C@@H]2NC(=O)[C@@H](Cc3c[nH]c4ccccc34)NC(=O)[C@@H]3CCC(=O)NCCCC[C@H](NC(=O)[C@H](Cc4ccc(O)cc4)NC(=O)[C@H]([C@@H](C)O)NC2=O)C(=O)N[C@@H](CO)C(=O)N[C@H](C(N)=O)CSSC[C@H](N)C(=O)N[C@@H](CCCCN)C(=O)N[C@@H](Cc2ccccc2)C(=O)N3)cc1
> 1000 | > 1000 | > 1000 | > 1000 | > 1000 | CC(C)NCc1ccc(C[C@@H]2NC(=O)[C@@H](Cc3c[nH]c4ccccc34)NC(=O)[C@@H]3CC(=O)NC[C@H](NC(=O)[C@H](Cc4ccccc4)NC(=O)[C@H]([C@@H](C)O)NC2=O)C(=O)N[C@@H](CO)C(=O)N[C@H](C(=O)O)CSSC[C@H](NC(=O)[C@@H](N)Cc2ccc(O)cc2)C(=O)N[C@@H](CCCCN)C(=O)N[C@@H](Cc2ccccc2)C(=O)N3)cc1
> 1000 | > 1000 | > 1000 | > 1000 | > 1000 | CC(C)NCc1ccc(C[C@@H]2NC(=O)[C@@H](Cc3c[nH]c4ccccc34)NC(=O)[C@@H]3CC(=O)NCCC[C@H](NC(=O)[C@H](Cc4ccccc4)NC(=O)[C@H]([C@@H](C)O)NC2=O)C(=O)N[C@@H](CO)C(=O)N[C@H](C(=O)O)CSSC[C@H](NC(=O)[C@@H](N)Cc2ccc(O)cc2)C(=O)N[C@@H](CCCCN)C(=O)N[C@@H](Cc2ccccc2)C(=O)N3)cc1
